Data published in ChEMBL document CHEMBL3045676, “Anti-tobacco mosaic virus (TMV) Quassinoids from Brucea javanica (L.) Merr” (J Agric Food Chem, 2010).
The source made the active and inactive calls. No cut-off for these calls is given here.

Key:
Tobacco mosaic virus [1] = experiment: Antiviral activity against Tobacco mosaic virus strain U1 (TMV) infected Nicotiana tabacum cv. K326 leaves assessed as decrease in Tobacco mosaic virus coat protein level at 20 uM at 25 degC treated at 6 hr after viral inoculation measured after 48 hr by leaf disk method/western blot analysis; type: functional, organism-based
Procedure, shortened: (§1)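 N. tabacum cv. K326 leaves (5-6-leaf stage) mechanically inoculated with TMV (32 μg/mL in 0.01 M PBS). After 6 h, 1 cm disks without major veins were cut and floated on compound solution, with DMSO negative control and ningnanmycin positive control, at 25 °C for 48 h. Coat protein was then detected by SDS-PAGE and Western blot with polyclonal anti-TMV antibody and AP-conjugated anti-rabbit IgG using NBT/BCIP; samples run in duplicate.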

Tobacco mosaic virus [2] = experiment: Antiviral activity against Tobacco mosaic virus strain U1 (TMV) infected Nicotiana glutinosa leaves assessed as protective effect by decrease in local lesion number at 20 uM treated 6 hr prior to viral inoculation measured at 3-4 days after viral challenge; type: functional
Procedure, shortened: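 N. glutinosa plants pretreated with compound solutions (DMSO diluted in distilled water) or DMSO solution for 6 h, then inoculated with TMV and kept in an insect-free greenhouse 3-4 days until local lesions were visible; inhibition rate calculated from local lesion counts.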

Tobacco mosaic virus [3] = experiment: (§2) In vivo antiviral activity against Tobacco mosaic virus strain U1 (TMV) infected left side of Nicotiana glutinosa leaves assessed as decrease in local lesion numbers co-incubated with virus for 30 min before inoculation onto leaves measured at 3-4 days after viral challenge by half-leaf method; type: functional, organism-based
Procedure, shortened: (§3)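 Half-leaf test on N. glutinosa at the 5-6-leaf stage. Compound was dissolved in DMSO, diluted in water and mixed with TMV (32 μg/mL in 0.01 M PBS) for 30 min, then rubbed onto the left half-leaf; the right half received virus plus DMSO. Local lesions were counted after 3-4 days, with three repetitions. Inhibition % = (C−T)/C×100 using mean lesion counts. IC50 was taken from a 1.25-20 μM series.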

Tobacco mosaic virus [4] = experiment: as §2, with “numbers at 10 uM” for “numbers”; type: functional; procedure, shortened: as §3
Tobacco mosaic virus [5] = experiment: as §2, with “numbers at 5 uM” for “numbers”; type: functional; procedure, shortened: as §3
Tobacco mosaic virus [6] = experiment: as §2, with “numbers at 2.5 uM” for “numbers”; type: functional; procedure, shortened: as §3
Tobacco mosaic virus [7] = experiment: as §2, with “numbers at 1.25 uM” for “numbers”; type: functional; procedure, shortened: as §3
Tobacco mosaic virus [8] = experiment: as §2, with “numbers at 20 uM” for “numbers”; type: functional; procedure, shortened: as §3
Tobacco mosaic virus [9] = experiment: Antiviral activity against Tobacco mosaic virus strain U1 (TMV) infected Nicotiana tabacum cv. K326 leaves assessed as decrease in Tobacco mosaic virus coat protein level at 25 degC treated at 6 hr after viral inoculation measured after 48 hr by leaf disk method/western blot analysis; type: functional, organism-based; procedure, shortened: as §1
Tobacco mosaic virus [10] = experiment: Ratio of ningnamycin IC50 to compound IC50 for Tobacco mosaic virus strain U1 (TMV) infected left side of Nicotiana glutinosa leaves by half-leaf method; type: functional
Procedure, shortened: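 Ratio of IC50 values from the half-leaf N. glutinosa lesion assay, with ningnanmycin as the reference compound. Virus (32 μg/mL) was premixed with compound for 30 min before inoculation, and lesions were counted after 3-4 days.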

IC50 (Tobacco mosaic virus [3])	SMILES	inhibition (Tobacco mosaic virus [1])	inhibition at 20 µM (Tobacco mosaic virus [2])	inhibition in vivo at 10 µM (Tobacco mosaic virus [4])	inhibition in vivo at 5 µM (Tobacco mosaic virus [5])	inhibition in vivo at 2.5 µM (Tobacco mosaic virus [6])	inhibition in vivo at 1.25 µM (Tobacco mosaic virus [7])	inhibition in vivo at 20 µM (Tobacco mosaic virus [8])	inhibition (Tobacco mosaic virus [9])	Ratio IC50 (Tobacco mosaic virus [10])
	COC1=C[C@@H](C)[C@@H]2C[C@H]3OC(=O)C[C@H]4[C@@H](C)[C@H](OC)[C@@H](O)[C@H]([C@@]2(C)C1=O)[C@@]34C	inactive								
3.47 µM	COC(=O)[C@@]12OC[C@]34[C@H]([C@@H](O)[C@@H]1O)[C@@]1(C)CC(=O)C(O)=C(C)[C@@H]1C[C@H]3OC(=O)[C@H](OC(C)=O)[C@@H]24 [BRUCEINE B]	Active	86.3%	81.5%	65.2%	40.6%	20.5%	88.9%		
	CC1=C[C@H](O)[C@@H](O)[C@]2(C)[C@H]3[C@@H](O)[C@H](O)[C@@]4(C)OC[C@@]35[C@@H](C[C@@H]12)OC(=O)[C@H](O)[C@]54O [BRUCEINE E]	Active						28.7%		
	COC(=O)[C@@]12OC[C@]34[C@H]([C@@H](O)[C@@H]1O)[C@@]1(C)C=C(O[C@@H]5O[C@H](CO)[C@@H](O)[C@H](O)[C@H]5O)C(=O)[C@@H](C)[C@@H]1C[C@H]3OC(=O)[C@H](OC(=O)C=C(C)C)[C@@H]24 [BRUCEOSIDE A]	Active						24.1%		
3.42 µM	COC(=O)[C@]12OC[C@]34[C@H]([C@@H](O)[C@@H]1O)[C@@]1(C)CC(=O)C(O)=C(C)[C@@H]1C[C@H]3OC(=O)[C@H](OC(=O)C=C(C)C)[C@@H]24 [BRUSATOL]	Active	77.5%	71.5%	64.7%	48.8%	20%	88.9%	Dose-dependent effect	34
4.64 µM	COC(=O)[C@]12OC[C@]34[C@H]([C@@H](O)[C@@H]1O)[C@@]1(C)CC(=O)C(O[C@@H]5O[C@H](CO)[C@@H](O)[C@H](O)[C@H]5O)=C(C)[C@@H]1C[C@H]3OC(=O)[C@H](OC(=O)C=C(C)C)[C@@H]24 [Bruceoside-B]	Active	90.2%	66.7%	53.8%	31.7%	21.4%	78.4%		
	COC(=O)[C@]12OC[C@@]34[C@@H](CC5=C(C)C(=O)C(O)=C[C@]5(C)[C@H]3[C@@H](O)[C@@H]1O)OC(=O)[C@H](OC(C)=O)[C@@H]24 [DEDYDROBRUCEINE B]	Active						59.1%		
	COC(=O)[C@]12OC[C@]34[C@H]([C@@H](O)[C@@H]1O)[C@@]1(C)CC(=O)[C@H](O)[C@@H](C)[C@@H]1C[C@H]3OC(=O)[C@H](OC(=O)/C=C(\C)C(C)(C)OC(C)=O)[C@@H]24 [JAVANICOLIDE F]							52.1%		
	COC(=O)[C@]12OC[C@]34[C@H]([C@@H](O)[C@@H]1O)[C@@]1(C)CC(=O)[C@H](O)[C@@H](C)[C@@H]1C[C@H]3OC(=O)[C@H](OC(=O)C=C(C)C)[C@@H]24 [JAVANICOLIDES E]							52%		
	CNCC(=O)N[C@@H](CO)C(=O)N[C@H]1[C@H](O)[C@@H](O)[C@H](n2ccc(N)nc2=O)O[C@@H]1C(N)=O [NINGNANMYCIN]			67.5%	46.6%	37.9%	28%	25.3%		
	CC1=C[C@H](O[C@@H]2O[C@H](CO)[C@@H](O)[C@H](O)[C@H]2O)[C@@H](O)[C@]2(C)[C@H]3[C@@H](O)[C@H](O)[C@]4(C)OC[C@@]35[C@@H](C[C@@H]12)OC(=O)[C@H](O)[C@]54O [YADANZIGAN]	Active						30.6%		
5.66 µM	COC(=O)[C@]12OC[C@]34[C@H]([C@@H](O)[C@@H]1O)[C@@]1(C)[C@H](O)[C@@H](O)C=C(C)[C@@H]1C[C@H]3OC(=O)[C@H](OC(C)=O)[C@@H]24 [YADANZIOSIDE D]	Active		59.2%	48.4%	38.5%	21.4%	70.8%		
	COC(=O)[C@]12OC[C@]34[C@H]([C@@H](O)[C@@H]1O)[C@@]1(C)C=C(O[C@@H]5O[C@H](CO)[C@@H](O)[C@H](O)[C@H]5O)C(=O)[C@@H](C)[C@@H]1C[C@H]3OC(=O)[C@H](OC(C)=O)[C@@H]24 [YADANZIOSIDE F]	Active						31.1%		
4.22 µM	COC(=O)[C@]12OC[C@]34[C@H]([C@@H](O)[C@@H]1O)[C@@]1(C)CC(=O)C(O[C@@H]5O[C@H](CO)[C@@H](O)[C@H](O)[C@H]5O)=C(C)[C@@H]1C[C@H]3OC(=O)[C@H](OC(C)=O)[C@@H]24 [YADANZIOSIDE I]	Active		67.9%	54.9%	35.4%	26.1%	81.5%		
	COC(=O)[C@]12OC[C@]34[C@H]([C@@H](O)[C@@H]1O)[C@@]1(C)C=C(O[C@@H]5O[C@H](CO)[C@@H](O)[C@H](O)[C@H]5O)C(=O)[C@@H](C)[C@@H]1C[C@H]3OC(=O)[C@H](OC(=O)/C=C(\C)C(C)(C)OC(C)=O)[C@@H]24 [Yadanzioside G]	Active						33.7%		
4.86 µM	COC(=O)[C@]12OC[C@]34[C@H]([C@@H](O)[C@@H]1O)[C@@]1(C)CC(=O)C(O[C@@H]5O[C@H](CO)[C@@H](O)[C@H](O)[C@H]5O)=C(C)[C@@H]1C[C@H]3OC(=O)[C@H](OC(=O)/C=C(\C)C(C)(C)O)[C@@H]24 [Yadanzioside L]	Active	54.4%	64.3%	53.3%	35%	20%	73.8%		

SMILES	IC50 (Tobacco mosaic virus [3])	inhibition (Tobacco mosaic virus [1])	inhibition at 20 µM (Tobacco mosaic virus [2])	inhibition in vivo at 10 µM (Tobacco mosaic virus [4])	inhibition in vivo at 5 µM (Tobacco mosaic virus [5])	inhibition in vivo at 2.5 µM (Tobacco mosaic virus [6])	inhibition in vivo at 1.25 µM (Tobacco mosaic virus [7])	inhibition in vivo at 20 µM (Tobacco mosaic virus [8])	inhibition (Tobacco mosaic virus [9])	Ratio IC50 (Tobacco mosaic virus [10])
CC1=CC(=O)[C@@H](O)[C@]2(C)[C@H]3[C@@H](O)[C@H](O)[C@]4(C)OC[C@@]35[C@@H](C[C@@H]12)OC(=O)[C@H](O)[C@]54O [BRUCEINE D]	5.29 µM	Active	72.2%	66.7%	47.9%	29.1%	21.4%	78.6%		
CC1=CC(=O)[C@@H](O)[C@]2(C)[C@H]3[C@@H](O)[C@H](O)[C@]4(CO)OC[C@@]35[C@@H](C[C@@H]12)OC(=O)[C@H](O)[C@]54O [YADANZIOLIDE A]	5.5 µM	Active		58.7%	46.1%	39.2%	22.4%	75%		
